Measurements taken from the RNAGym collection of RNA variant scans (doi:10.1126/science.aae0568).
Variants at the floor of the assay were thinned out.

B1: tRNA (parent)
chain: GUUCCGUUGGCGUAAUGGUAACGCGUCUCCCUCCUAAGGAGAAGACUGCGGGUUCGAGUCCCGUACGGAACG

Variants of: B1
Experiment: yeast fitness relative to wild type (ratio to wild type); higher = fitter; tRNA-Arg(CCU), competitive growth, 37 C, YPD
Outline: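 Amplicons of the tRNA-Arg(CCU) gene were sequenced, 100-nucleotide paired-end, from the start population and from each end population of a pooled yeast competition. The competition, in six parallel replicates, lasted 24 hours in YPD at 37°C. Fitness relative to wild type was calculated from changes in genotype frequencies. Genotypes had to have ≥ 100 starting reads, and estimates < 0.5 were set to 0.5.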

First: GUUCCGUUGGCGUAAUGGUAACGCGUCUCCCUCCUAAGAAGAAGAAUGCGGGUUCGAGUCCCGUACGGAACG [G39A C46A]
Second: GUUCCGUUGGCGUAAUGGUAACGCGUCUCCCUCCUAACGAGAAGACUGCGGGUUCGAGUCCCGUACGAAUCG [G38C G68A A70U]
The yeast fitness of the first is higher: 1.01 for the first, ≤ 0.5 for the second.

First: GUUCCGUUGGCGUAAUGGUAACGCGUCUCCCUCCUAAGAAGAAGACUGAGGAUUCGAGUCCCAUACGGACCG [G39A C49A G52A G63A A70C]
Second: GUUCCGUUGGCGUAAUGGUAACGCGUCUCCCUCCUAAGAAGAAGACUGAGGGUUCGAGUCCCGUACGGAACG [G39A C49A]
The yeast fitness of the first is lower: ≤ 0.5 for the first, 0.598 for the second.

Going from GUUCCGUUGGCGUAAUGGUAACGCGUCUCCCUCCUAAGAAGAAGACUGGGGGUUCGAGUCCCGUACGGAACG [G39A C49G] to GUUCCGUUGGCGUAAUGGUAACGCGUCUCCCUCCUAAGAAGAAGACUGCGGGUUCGAGUCCGGUACGGAACG [G39A C62G], the yeast fitness rises from 0.66 to 0.752.

Compared with GUUCCGUUGGCGUAAUGGUAACGCGUCUCCCUCCUAACGAGAAGACUGCGGGUUCAAGUCCCGUACGGAACG [G38C G56A], GUUCCGUUGGCGUAAUGGUAACGCGUCUCCCUCCUAAGAAGCAGACUGCGGGUUCGAGUCUCGUACGGAACG [G39A A42C C61U] is lower in yeast fitness: 0.789 for the first, 0.542 for the second.

Going from GUUCCGUUGGCGUAAUGGUAACGCGUCUCCCUCCUAAGAAGAAGACUGCGGGUUCAAGUCCCGUACGGAACG [G39A G56A] to GUUCCGUUGGCGUAAUGGUAACGCGUCUCCCUCCUAAGAAGAAGACUGCGGGUUCGUGUCCCGUACGGAACG [G39A A57U], the yeast fitness falls from 0.914 to 0.834.

First: GUUCCGUUGGCGUAAUGGUAACGCGUCUCCCUCCUAAGAAGAAGACUGCGGGUUCGGGUCCCGUACGGAACG [G39A A57G]
Second: GUUCCGUUGGCGUAAUGGUAACGCGUCUCCCUCCUAAGAAGGAGACUGCGGGUUCGAGUCCCGUACGGAACG [G39A A42G]
The yeast fitness of the first is lower: 0.79 for the first, 0.811 for the second.

Compared with GUUCCGUUGGCGUAAUGGUAACGCGUCUCCCUCCUAAGAAGCAGACUGCGGGUUCGAGUCCCGUACGGAACG [G39A A42C], GUUCCGUUGGCGUAAUGGUAACGCGUCUCCCUCCUAAGAAGAUGACUGCGGGUUCGGGUCCCGUACGGAACG [G39A A43U A57G] is lower in yeast fitness: 0.646 for the first, 0.562 for the second.

Compared with GUUCCGUUGGCGUAAUGGUAACGCGUCUCCCUCCUAAGAAGAAGCCUGCGGGUUCGAGUCACGUACGGAACG [G39A A45C C61A], GUUCCGUUGGCGUAAUGGUAACGCGUCUCCCUCCUAAGAAGAAGCCUGCGGGUUCGAGUCUCGUACGGAACG [G39A A45C C61U] is higher in yeast fitness: 0.618 for the first, 0.706 for the second.

Going from GUUCCGUUGGCGUAAUGGUAACGCGUCUCCCUCCUAACGAGAAGACUGCGGGUACGAGUCCCGUACGGAACG [G38C U54A] to GUUCCGUUGGCGUAAUGGUAACGCGUCUCCCUCCUAACGAGAAGACUGCGGGUUCGACUCCCGUACGGUACG [G38C G58C A69U], the yeast fitness rises from 0.615 to 0.714.

First: GUUCCGUUGGCGUAAUGGUAACGCGUCUCCCUCCUAAGAAGAAGACUGCGGGUUUGAGUCACGUACGGAACG [G39A C55U C61A]
Second: GUUCCGUUGGCGUAAUGGUAACGCGUCUCCCUCCUAAGAAGAAGACUGUGGGUUCGAGUCCUGUACGGAACG [G39A C49U C62U]
The yeast fitness of the first is lower: ≤ 0.5 for the first, 0.664 for the second.

First: GUUCCGUUGGCGUAAUGGUAACGCGUCUCCCUCCUAAGAAGAUGACUGCGGGUUCGAGUCCCGUACGGAACG [G39A A43U]
Second: GUUCCGUUGGCGUAAUGGUAACGCGUCUCCCUCCUAAGAAGAAGACUGCGGCUUGGAGUCCCGUACGGAACG [G39A G52C C55G]
The yeast fitness of the first is higher: 0.811 for the first, 0.541 for the second.

Compared with GUUCCGUUGGCGUAAUGGUAACGCGUCUCCCUCCUAAGAAGAAGACUGCGGGUUCGAGUCCCGUGCGGAACG [G39A A65G], GUUCCGUUGGCGUAAUGGUAACGCGUCUCCCUCCUAAGAAGAAGACUGCGGGUUCGAGUCCCGUCCGGAACG [G39A A65C] is lower in yeast fitness: 0.985 for the first, 0.837 for the second.

First: GUUCCGUUGGCGUAAUGGUAACGCGUCUCCCUCCUAAGAAGAAGACUCCGGGUUCGAGUCCCGUACGGAACG [G39A G48C]
Second: GUUCCGUUGGCGUAAUGGUAACGCGUCUCCCUCCUAAGAAGAAAACUGCGAGUUCGAGUCCCGUACGGAACG [G39A G44A G51A]
The yeast fitness of the first is higher: 0.718 for the first, 0.597 for the second.

Compared with GUUCCGUUGGCGUAAUGGUAACGCGUCUCCCUCCUAAGAAGAAGACUGCGGGUUCGUGUCCCGUACCGAACG [G39A A57U G67C], GUUCCGUUGGCGUAAUGGUAACGCGUCUCCCUCCUAAGAUGAAGACUGCGGGUUCGAGUCCCGUACGGAACG [G39A A40U] is higher in yeast fitness: 0.555 for the first, 1.19 for the second.

Compared with GUUCCGUUGGCGUAAUGGUAACGCGUCUCCCUCCUAAGAAGAAGACUGCGGGUUCGAGUCCCGUACGGACCG [G39A A70C], GUUCCGUUGGCGUAAUGGUAACGCGUCUCCCUCCUAAGAAGAAGACUGCGGCUUGGAGUACCGUACGGAACG [G39A G52C C55G C60A] is lower in yeast fitness: 1.04 for the first, ≤ 0.5 for the second.

Compared with GUUCCGUUGGCGUAAUGGUAACGCGUCUCCCUCCUAACGAGAAGACUGCGGGUUCGAGUCCCGUACGCAACG [G38C G68C], GUUCCGUUGGCGUAAUGGUAACGCGUCUCCCUCCUAAGAAGAAGACUGGGGGUUCGAGUCCCGUACGGUACG [G39A C49G A69U] is lower in yeast fitness: 0.819 for the first, ≤ 0.5 for the second.

Compared with GUUCCGUUGGCGUAAUGGUAACGCGUCUCCCUCCUAAGAAGAAGACUGCGGGUUCGAGUGCCGUACGGAACG [G39A C60G], GUUCCGUUGGCGUAAUGGUAACGCGUCUCCCUCCUAAGAAGAAGACUGCGGGUUCGAGUCCCGUAGGGAACG [G39A C66G] is higher in yeast fitness: 0.666 for the first, 0.711 for the second.

First: GUUCCGUUGGCGUAAUGGUAACGCGUCUCCCUCCUAAGAAGAAGACUGCGGGUUCGAGUCCCGUAAGGAACG [G39A C66A]
Second: GUUCCGUUGGCGUAAUGGUAACGCGUCUCCCUCCUAACGAGAAGACGGCGGGUUCGAGUCCCGUACGGAACG [G38C U47G]
The yeast fitness of the first is higher: 0.698 for the first, 0.538 for the second.

First: GUUCCGUUGGCGUAAUGGUAACGCGUCUCCCUCCUAACGAGAAGACCGCGGGUUCGAGUCCCGUACGGAACG [G38C U47C]
Second: GUUCCGUUGGCGUAAUGGUAACGCGUCUCCCUCCUAACGAGAAGACUGCGGGUUCGAGUCCCGUACAGUACG [G38C G67A A69U]
The yeast fitness of the first is higher: 0.757 for the first, 0.537 for the second.
